Data set [1] addresses T1, Serine protease 1 (Homo sapiens, UniProt P07477). Nature of the data set: Inhibitory activity against human trypsin.
The nature of data set [2]: Partition coefficient (logP). The class given is physicochemical. As to conditions: octanol/water. In a few lines:
(§1)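 Octanol/pH 7.4 phosphate buffer standard partition method.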

The target of the next data set is Prothrombin (Homo sapiens, UniProt P00734). As to the kind of experiment: Inhibitory activity against human thrombin.
A short description of data set [3]: (§2) Number of occlusions was reported. The class given is ADME. In a few lines:
(§3)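 Rat carotid artery FeCl3-induced thrombosis: inhibitor infused iv at 6 µg/kg/min for 120 min before FeCl3 insult (vehicle saline or 30% propylene glycol/saline); occlusions counted; plasma drug level at end of experiment. 2X APTT = plasma concentration (µM) doubling activated partial thromboplastin time, determined in rat plasma.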

Data set [4] concerns Rattus norvegicus. As to the kind of experiment: AUC (Area under curve) was determined after intravenous administration at a dose 2 mg/kg in rat. The settings on record: in vivo. Details: dose 2 mg/kg, route intravenous. The class given is ADME, organism-based, Plasma.
Data set [5] is described as follows: Bioavailability in rat. The class given is ADME, organism-based. As to conditions: in vivo. Put shortly: (§4)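 Cannulated rats (carotid artery; jugular vein for iv group) dosed 2 mg/kg iv (saline or 30% propylene glycol/saline) or 10 mg/kg po (0.1% methocel suspension). Blood sampled 1-360 min (iv) or 15-360 min (po), centrifuged, plasma extracted with acetonitrile and quantified by thrombin enzyme activity assay.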

A short description of data set [6]: The half life period in rat. The class given is ADME, organism-based. The settings on record: in vivo. Put shortly: as §4
Data set [7] can be described thus: (§5) log P values were determined by the standard partition method using octanol/pH 7.4 phosphate buffer. The class given is physicochemical. In a few lines:
as §1

Data set [8] is filed under the species Rattus norvegicus. The description is as §2. The class given is functional. Put shortly: as §3
For data set [9], the system named is Rattus norvegicus. Nature of the data set: AUC (Area under curve) was determined after peroral administration at a dose 10 mg/kg in rat. The class given is ADME, organism-based, Plasma. Also noted: dose 10 mg/kg, route oral. The settings on record: in vivo, po.
Data set [10] addresses T1, Serine protease 1. Nature of the data set: Inhibitory activity against human serine protease (Trypsin)(2143*).
Data set [11] in a line: The fraction of free compound available in plasma of human. The class given is ADME, cell-free. The settings on record: read-out: Funbound_plasma.
Another data set addresses Coagulation factor X (Homo sapiens, UniProt P00742). As to the kind of experiment: Inhibitory activity against human serine protease Coagulation factor X (1.7*10e6*).
Data set [12] has as its target Tissue-type plasminogen activator (Homo sapiens, UniProt P00750). Nature of the data set: Inhibitory activity against human serine protease (TPA) (2.5*10e6*).
Data set [13] is described as follows: The plasma clearance in rat. The class given is ADME, organism-based. As to conditions: read-out: CI. In a few lines: as §4
Data set [14] in a line: The fraction of free compound available in plasma of rat. The class given is ADME, cell-free. The settings on record: read-out: Funbound_plasma.
The target of the next data set is Plasma kallikrein (Homo sapiens, UniProt P03952). Nature of the data set: Inhibitory activity against human serine protease (plasma Kallikrein) (89000*).
The target in the next data set is Plasminogen (Homo sapiens, UniProt P00747). As to the kind of experiment: Inhibitory activity against human serine protease (plasmin) (3.0*10e6).
Data set [15] is described as follows: The plasma clearance in dog. The class given is ADME, organism-based, Canis lupus familiaris. The settings on record: read-out: CI. In a few lines: (§6)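 Two fasted male beagle dogs (10-12 kg), crossover design. Oral 5 mg/kg as 1% methocel suspension, blood from jugular vein at 0-480 min; iv 1 mg/kg bolus in 20% PEG/saline, blood at 0-480 min. Plasma frozen at -20 °C and assayed by HPLC.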

A short description of data set [16]: The half life period by peroral administration in dog. The class given is ADME, organism-based, Canis lupus familiaris. The settings on record: in vivo, po. In a few lines:
as §6

The subject of data set [17] is Canis familiaris. Nature of the data set: AUC (Area under curve) was determined after intravenous administration at a dose 1 mg/kg in dog. The class given is ADME, organism-based, Canis lupus familiaris, Plasma. Also noted: dose 1 mg/kg, route intravenous. As to conditions: in vivo. Put shortly:
as §6

Data set [18] in a line: Bioavailability in dog. The settings on record: in vivo. The class given is ADME, organism-based, Canis lupus familiaris. Put shortly:
as §6

Data set [19] can be described thus: The half life period by intravenous administration in dog. The class given is ADME, organism-based, Canis lupus familiaris. The settings on record: in vivo. In a few lines:
as §6

The test system of data set [20] is Canis familiaris. Nature of the data set: AUC (Area under curve) was determined after peroral administration at a dose 5 mg/kg in dog. The class given is ADME, organism-based, Canis lupus familiaris, Plasma. Also noted: dose 5 mg/kg, route oral. As to conditions: in vivo, po. In a few lines:
as §6

Data set [21] relates to Rattus norvegicus. As to the kind of experiment: Concentration required to double the activated partial thromboplastin time (2X APTT) in FeCl3 induced thrombosis in rat carotid artery at 6 micro g/kg/min dose by intravenous administration. The class given is functional. Put shortly: as §3
Data set [22] in a line: as §5. The class given is physicochemical. Put shortly: as §1
This is another data set of the same source.

Where only a bound is given, the exact number is not on record here.

The term Ki denotes the equilibrium dissociation constant of an inhibitor or competing ligand from its target. Higher therefore signals a looser hold on the target. The logP is a log measure of how a compound divides between an organic and an aqueous phase. Lower therefore signals a more hydrophilic compound. Broadly, the AUC is concentration integrated over time. Higher therefore signals more exposure. What is called bioavailability is dose-corrected exposure relative to a reference, in per cent. Lower therefore signals poor availability. By half-life is commonly meant how long it takes for the measured level to halve. A word on the logD: it is the decadic logarithm of the distribution of all forms, ionised or not, between an organic phase and buffer at a given pH. A lower logD goes with lower lipophilicity.

T1 sequence (P07477 whole entry): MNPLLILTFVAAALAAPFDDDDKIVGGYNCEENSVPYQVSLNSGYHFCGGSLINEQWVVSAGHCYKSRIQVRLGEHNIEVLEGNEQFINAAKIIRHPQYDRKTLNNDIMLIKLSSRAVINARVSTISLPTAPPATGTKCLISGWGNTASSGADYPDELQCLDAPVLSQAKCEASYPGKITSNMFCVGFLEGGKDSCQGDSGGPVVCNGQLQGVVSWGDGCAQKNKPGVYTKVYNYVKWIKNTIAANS
Sequence of Coagulation factor X (P00742 41-179 limits assumed): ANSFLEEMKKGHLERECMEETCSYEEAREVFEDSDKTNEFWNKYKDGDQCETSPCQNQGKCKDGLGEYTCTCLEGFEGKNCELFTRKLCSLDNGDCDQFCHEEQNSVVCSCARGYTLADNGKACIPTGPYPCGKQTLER
Sequence of Coagulation factor X (P00742 235-488 limits assumed): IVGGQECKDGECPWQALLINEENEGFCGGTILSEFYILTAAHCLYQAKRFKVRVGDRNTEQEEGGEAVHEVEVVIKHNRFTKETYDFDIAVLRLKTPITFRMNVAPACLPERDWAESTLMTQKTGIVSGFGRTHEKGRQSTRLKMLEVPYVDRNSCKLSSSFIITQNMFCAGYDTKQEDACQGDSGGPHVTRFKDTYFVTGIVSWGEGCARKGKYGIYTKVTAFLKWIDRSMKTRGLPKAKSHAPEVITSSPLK
Sequence of Plasma kallikrein (P03952 20-390 limits assumed): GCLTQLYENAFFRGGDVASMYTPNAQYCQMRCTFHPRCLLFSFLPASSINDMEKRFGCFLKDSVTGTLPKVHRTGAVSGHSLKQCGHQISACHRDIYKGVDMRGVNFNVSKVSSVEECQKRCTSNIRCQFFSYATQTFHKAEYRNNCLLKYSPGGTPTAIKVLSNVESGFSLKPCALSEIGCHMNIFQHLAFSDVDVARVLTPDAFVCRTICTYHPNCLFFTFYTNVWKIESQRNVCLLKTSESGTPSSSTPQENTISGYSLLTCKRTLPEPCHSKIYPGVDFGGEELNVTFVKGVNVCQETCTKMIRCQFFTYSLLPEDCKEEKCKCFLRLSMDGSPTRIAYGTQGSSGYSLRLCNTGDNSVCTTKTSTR
Sequence of Plasma kallikrein (P03952 391-638 limits assumed): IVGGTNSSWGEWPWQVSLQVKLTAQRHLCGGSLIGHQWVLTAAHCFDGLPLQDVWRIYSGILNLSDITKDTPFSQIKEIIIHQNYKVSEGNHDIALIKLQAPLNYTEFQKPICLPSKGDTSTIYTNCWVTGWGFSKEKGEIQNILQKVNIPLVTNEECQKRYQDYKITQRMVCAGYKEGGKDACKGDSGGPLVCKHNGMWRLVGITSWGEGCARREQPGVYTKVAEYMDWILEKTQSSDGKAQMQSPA
Sequence of Plasminogen (P00747 97-580 limits assumed): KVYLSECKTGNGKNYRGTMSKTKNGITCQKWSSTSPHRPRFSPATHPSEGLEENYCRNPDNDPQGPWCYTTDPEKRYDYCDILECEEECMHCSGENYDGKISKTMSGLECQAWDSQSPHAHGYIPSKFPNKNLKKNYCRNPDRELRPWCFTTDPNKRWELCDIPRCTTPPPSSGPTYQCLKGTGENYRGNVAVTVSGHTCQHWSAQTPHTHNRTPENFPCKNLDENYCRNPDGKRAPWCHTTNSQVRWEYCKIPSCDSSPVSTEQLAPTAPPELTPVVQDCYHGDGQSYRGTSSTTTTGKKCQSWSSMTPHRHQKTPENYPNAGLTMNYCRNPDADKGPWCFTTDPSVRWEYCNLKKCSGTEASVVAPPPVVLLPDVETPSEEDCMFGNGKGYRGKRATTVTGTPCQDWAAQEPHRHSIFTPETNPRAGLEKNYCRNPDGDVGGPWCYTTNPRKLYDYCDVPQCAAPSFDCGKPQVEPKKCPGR
Sequence of Plasminogen (P00747 581-810 limits assumed): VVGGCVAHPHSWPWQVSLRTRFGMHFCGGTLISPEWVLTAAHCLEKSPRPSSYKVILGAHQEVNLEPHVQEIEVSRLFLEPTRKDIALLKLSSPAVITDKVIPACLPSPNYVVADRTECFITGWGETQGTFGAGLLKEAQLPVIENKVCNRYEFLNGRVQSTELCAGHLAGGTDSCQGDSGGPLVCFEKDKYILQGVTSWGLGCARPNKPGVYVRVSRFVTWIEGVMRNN
Sequence of Tissue-type plasminogen activator (P00750 whole entry): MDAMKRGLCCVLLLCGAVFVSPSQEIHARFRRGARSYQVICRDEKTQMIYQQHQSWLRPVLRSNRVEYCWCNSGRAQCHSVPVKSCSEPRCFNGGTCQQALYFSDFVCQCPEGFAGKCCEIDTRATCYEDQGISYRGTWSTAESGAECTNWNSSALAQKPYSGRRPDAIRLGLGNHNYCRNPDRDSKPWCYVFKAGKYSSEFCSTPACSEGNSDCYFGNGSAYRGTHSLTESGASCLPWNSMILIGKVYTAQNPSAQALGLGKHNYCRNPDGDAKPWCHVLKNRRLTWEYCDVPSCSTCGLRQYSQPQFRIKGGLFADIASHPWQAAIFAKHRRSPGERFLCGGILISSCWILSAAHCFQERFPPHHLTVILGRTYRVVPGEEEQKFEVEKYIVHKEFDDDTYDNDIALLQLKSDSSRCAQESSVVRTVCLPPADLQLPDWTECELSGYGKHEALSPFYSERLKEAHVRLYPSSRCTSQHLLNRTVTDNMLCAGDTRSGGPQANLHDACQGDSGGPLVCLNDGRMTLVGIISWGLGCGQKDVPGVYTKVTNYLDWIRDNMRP

With `NC1CCC(CNC(=O)[C@@H]2CCCN2C(=O)[C@H](N)C(c2ccccc2)c2ccccc2)CC1` (some centres not stated), the Ki at Serine protease 1 [1] amounted to 94 nM. The lipophilicity (logP) in data set [2] is -0.539.
In the case of `CC(C)(C)OC(=O)N[C@H](C(=O)N1CCC[C@H]1C(=O)NCC1CCC(N)CC1)C(C1CCCCC1)C1CCCCC1` (some centres not stated), at Prothrombin, the affinity corresponds to a Ki of 3000 nM.
Same read-out and setting: as for `NC1CCC(CNC(=O)[C@@H]2CCCN2C(=O)[C@@H](N)C(C2CCCCC2)C2CCCCC2)CC1` (some centres not stated), the figure is 440 nM.
Molecule `CC1CNc2c(cccc2S(=O)(=O)N[C@@H](CCCNC(=N)N)C(=O)N2CCC(C)C[C@@H]2C(=O)O)C1` (single isomer, unassigned) [ARGATROBAN] displayed a No. of occlusions in data set [3] of 0.
Regarding `NC1CCC(CNC(=O)[C@@H]2CCCN2C(=O)[C@H](N)C(C2CCCCC2)C2CCCCC2)CC1` (some centres not stated), the values for the AUC in the data set with Rattus norvegicus [4] and with Rattus norvegicus [9] were 3.3 µM·h and 0.36 µM·h, respectively. The same molecule registered a bioavailability in data set [5] of 2%. In [6], this molecule showed a half-life of 0.2 h. Further, the logD in data set [7] is 0.794. Besides, the No. of occlusions in the data set filed under Rattus norvegicus [8] came to 1. In addition, the Ki on Prothrombin amounted to 0.056 nM; at Serine protease 1 [10], 120 nM; at Coagulation factor X, 95000 nM; in data set [12], 137000 nM; at Plasma kallikrein, 5000 nM; at Plasminogen, 165000 nM. In addition, the fraction unbound in [11] came out at 0.02; in [14], 0.06. Moreover, the clearance in [13] was determined as 6 mL/min/kg.
`CC(C)(C)OC(=O)N[C@@H](C(=O)N1CCC[C@H]1C(=O)NCC1CCC(N)CC1)C(C1CCCCC1)C1CCCCC1` (some centres not stated): the AUC in the data set on Rattus norvegicus [4] worked out at 3.34 µM·h; with Rattus norvegicus [9], 6.86 µM·h; in the data set on Canis familiaris [17], 90 µM·h; with Canis familiaris [20], 45.3 µM·h. Besides, the bioavailability turned out to be 41% in data set [5] and 90% in data set [18]. Besides, the half-life in [6] came to 4.15 h; in [16] it was 7.13 h; in [19] it was 3.27 h. Moreover, the logD in [7] and in data set [22] was over 3.09 each time. The molecule also displayed a No. of occlusions in the data set listed under Rattus norvegicus [8] of 4. In addition, the clearance in data set [15] turned out to be 6.06 mL/min/kg; in data set [13] it was 17.9 mL/min/kg. Further, the Ki on Prothrombin worked out at 0.1 nM. For the same molecule, the fraction unbound in data set [14] was under 0.01. This molecule came in with a Concentration with Rattus norvegicus [21] of 2.7 µM.

(Values after ChEMBL document CHEMBL1130205, “Potent noncovalent thrombin inhibitors that utilize the unique amino acid D-dicyclohexylalanine in the P3 position. Implications on oral bioavailability and antithrombotic efficacy” (J Med Chem, 1997).)
